# Experimental data taken from PubChem BioAssay.
# The source made the active and inactive calls.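 The calls were made as follows, unless noted: active = viability at or under a set limit in both replicates, limit being median viability minus 3 SD (cut at about 48% in these data, passing the limit was not always enough); inconclusive = at or under the limit in just one replicate; inactive = at or above the limit in both replicates.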
# Tests used:
# [1] = reducers of endogenous Her2 protein level, primary screen, SKBR3 breast tumor cells, AlphaScreen, ATP viability (AID 461;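 active = Her2 level under about 52% in both replicate screens, with viability over 70% of control, limit read from the data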;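 as to Her2 level: lower value means less Her2 protein in the cells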;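 as to viability: percent of carrier control wells set as 100% viability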); settings: 18-24 h, measured here: SKBR3 viability, ATP luminescence, at 10 µM
# [2] = biological target: Receptor tyrosine-protein kinase erbB-2 (Homo sapiens) (UniProt P04626); assay: as above; settings: 18-24 h, at 10 µM, stronger effect = lower value
# [3] = SK-BR-3 cell growth inhibitors, pilot screen, 24 h, human (AID 572;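 active = viability at or below 10% of carrier control in both of two separate runs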;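 also: compound exposure lasted between 18 and 24 h rather than exactly 24 h; 100% = carrier-treated control wells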); settings: SK-BR-3 viability, CellTiter-Glo luminescence, at 10 µM, stronger effect = lower value
# [4] = HUVEC growth inhibition – cell-based, human, primary screen (AID 575;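 active = viability at or below 30% in both replicate assays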;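 also: 100% = median of untreated cell wells with 0.1% DMSO on each plate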); settings: HUVEC proliferation, CellTiter-Glo luminescence, 72 h; at 10 µM; stronger effect = lower value
# How it was run: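 Timing: 72 h treatment at 37 °C; material: HUVEC primary cells; technique: CellTiter-Glo luminescence measuring cellular ATP; controls: vehicle and MePR control wells; measure: percent of median DMSO-control luminescence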
# [5] = growth inhibitors of H69AR lung tumor, primary screen, human, duplicate replicates (AID 580); settings: H69AR lung tumor cells viability, ATP luminescence, 72 h; at 10 µM; stronger effect = lower value;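 also: 100% = mean luminescence of untreated wells and 0% = no signal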
# [6] = reversal of MRP1-mediated doxorubicin resistance, pilot screen, H69AR cells, doxorubicin co-treatment (AID 601;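 active = viability loss from added drug above about 55%, and viability with drug at most 40%, in both replicates, limit read from the data, passing the limit was not always enough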); settings: CellTiter-Glo, 72 h, at 10 µM; for differential viability (reversal): stronger effect = higher value
# [7] = 384-well plate pilot, post-Golgi transport modulator project, inhibition of yeast transport mutant growth (AID 636; in the data active = inhibition above about 31%); settings: absorbance 615 nm, about 18 h, stronger effect = higher value
# [8] = growth suppression of yeast trafficking mutant, preliminary HTS, modulators of trafficking downstream of Golgi apparatus project, 1536-format plate, OD 615 nm (AID 637; in the data active = inhibition above about 30%); settings: yeast transport mutant growth, absorbance 615 nm, 18 h; stronger effect = higher value
# [9] = H69AR cells + 2 uM doxorubicin, measured here: viability with 2 uM doxorubicin, stronger effect = lower value
# [10] = H69AR cells, compound alone cytotoxicity
# Sequence of Receptor tyrosine-protein kinase erbB-2 (Homo sapiens) (P04626 whole entry, looked up): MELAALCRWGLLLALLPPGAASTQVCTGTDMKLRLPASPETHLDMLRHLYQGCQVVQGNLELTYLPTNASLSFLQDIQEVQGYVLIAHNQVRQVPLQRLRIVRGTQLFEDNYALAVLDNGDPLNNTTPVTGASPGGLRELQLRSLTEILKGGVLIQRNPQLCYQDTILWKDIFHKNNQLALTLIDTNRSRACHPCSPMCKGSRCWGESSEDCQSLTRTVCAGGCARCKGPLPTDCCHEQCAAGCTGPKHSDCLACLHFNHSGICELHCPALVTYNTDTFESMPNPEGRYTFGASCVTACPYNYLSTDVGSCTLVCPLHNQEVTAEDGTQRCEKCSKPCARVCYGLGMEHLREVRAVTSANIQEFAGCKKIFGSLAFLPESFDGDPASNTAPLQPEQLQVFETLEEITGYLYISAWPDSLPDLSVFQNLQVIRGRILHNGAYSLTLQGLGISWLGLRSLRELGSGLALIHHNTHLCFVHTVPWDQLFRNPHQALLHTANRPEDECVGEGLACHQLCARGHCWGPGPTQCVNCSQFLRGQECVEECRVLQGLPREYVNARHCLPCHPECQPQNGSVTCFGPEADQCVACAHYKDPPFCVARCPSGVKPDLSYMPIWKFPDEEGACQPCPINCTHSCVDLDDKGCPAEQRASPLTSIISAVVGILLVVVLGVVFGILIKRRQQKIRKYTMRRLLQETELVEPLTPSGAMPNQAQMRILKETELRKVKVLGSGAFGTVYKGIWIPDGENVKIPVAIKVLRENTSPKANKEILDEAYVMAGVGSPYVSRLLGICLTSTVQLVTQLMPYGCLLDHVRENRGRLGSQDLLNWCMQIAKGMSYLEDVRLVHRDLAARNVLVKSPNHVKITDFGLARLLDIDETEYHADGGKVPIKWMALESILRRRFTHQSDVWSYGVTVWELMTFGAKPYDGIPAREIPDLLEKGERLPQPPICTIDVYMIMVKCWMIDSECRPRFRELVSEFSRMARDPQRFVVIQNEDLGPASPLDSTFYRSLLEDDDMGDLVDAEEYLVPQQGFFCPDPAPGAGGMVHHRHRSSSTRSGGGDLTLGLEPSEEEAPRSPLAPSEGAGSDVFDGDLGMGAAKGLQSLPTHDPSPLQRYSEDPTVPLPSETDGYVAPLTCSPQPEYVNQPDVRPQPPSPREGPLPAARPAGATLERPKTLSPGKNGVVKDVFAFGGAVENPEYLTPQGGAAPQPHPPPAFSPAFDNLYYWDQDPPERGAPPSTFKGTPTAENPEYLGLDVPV
SMILES,viability [1],Her2 level [2],viability [3],viability [4],viability [5],differential viability (reversal) ([6]; H69AR cells + 2 uM doxorubicin),"viability [6, 9]","viability [6, 10]",inhibition [7],inhibition [8]
COc1ccc(CCNS(=O)(=O)c2ccc3oc(C(=O)O)c(C)c3c2)cc1OC,109%,92% (inactive),109% (inactive),112% (inactive),88.7% (inactive),-2.46% (inactive),91.2%,88.7%,0.78% (inactive),1.15% (inactive)
CN(C(=O)COC(=O)C1CCN(S(=O)(=O)c2cccs2)CC1)C1CCS(=O)(=O)C1 (stereo not given),118%,127% (inactive),118% (inactive),94.9% (inactive),99.8% (inactive),12.6% (inactive),87.2%,99.8%,-4.4% (inactive),-7.74% (inactive)
O=C(O)C1CC(=O)N(c2ccc(Br)cc2)C1 (stereo not given),81.5%,122% (inactive),81.5% (inactive),94.6% (inactive),93.8% (inactive),4.02% (inactive),89.8%,93.8%,-6.05% (inactive),-4.1% (inactive)
COc1cccc(C(=O)CN2CCC(NC(=O)NC3CCCCC3)CC2)c1,92%,101% (inactive),92% (inactive),102% (inactive),98.1% (inactive),6.55% (inactive),91.5%,98.1%,-5.79% (inactive),-2% (inactive)
CCC(=O)N1Cc2ccccc2-c2ccccc2C1=O,102%,91% (inactive),102% (inactive),80.1% (inactive),90% (inactive),4.75% (inactive),85.2%,90%,-5.06% (inactive),4.76% (inactive)
O=c1c2c(nc3nc(COc4ccccc4)[nH]n13)CCC2,103%,103% (inactive),103% (inactive),99.5% (inactive),101% (inactive),10.9% (inactive),90.2%,101%,-4.8% (inactive),3.23% (inactive)
COC(=O)CC1C(=O)NCCN1C(=O)NC1CCCCC1 (stereo not given),94%,114% (inactive),94% (inactive),104% (inactive),98.8% (inactive),7.06% (inactive),91.7%,98.8%,-9.59% (inactive),-6.98% (inactive)
Cc1nnc(SCc2cn3ccsc3n2)n(N)c1=O,95.5%,81.5% (inactive),95.5% (inactive),95% (inactive),86.5% (inactive),-4.16% (inactive),90.7%,86.5%,0.26% (inactive),21.3% (inactive)
COc1cccc(C(=O)Nc2ncc3c(n2)CC(C)CC3=O)c1 (stereo not given),97.5%,88.5% (inactive),97.5% (inactive),107% (inactive),109% (inactive),9.34% (inactive),100%,109%,-2.16% (inactive),2.22% (inactive)
S=C(c1ccc(-c2cc(Cl)ccc2Cl)o1)N1CCOCC1,80.5%,85% (inactive),80.5% (inactive),86.4% (inactive),98.5% (inactive),-8.1% (inactive),107%,98.5%,-0.4% (inactive),5.16% (inactive)
Cc1ccc(C(=O)Nc2nc3c(s2)CCCC3)o1,104%,72% (inactive),104% (inactive),60.9% (inactive),73.3% (inactive),-5.85% (inactive),79.1%,73.3%,-1.71% (inactive),16.6% (inactive)
COc1cccc(C(=O)Nc2ccc(N(C)C)cc2)c1OC,97%,78.5% (inactive),97% (inactive),90% (inactive),90.9% (inactive),10.3% (inactive),80.5%,90.9%,-3.68% (inactive),-1.27% (inactive)
O=C(OCN1C(=O)c2ccccc2C1=O)c1ccc2c(=O)n3c(nc2c1)CCC3,109%,85.5% (inactive),109% (inactive),112% (inactive),96.7% (inactive),-0.565% (inactive),97.2%,96.7%,-4.73% (inactive),14.8% (inactive)
COc1cc(C2C(C#N)=C(N)OC3=C2C(=O)CC(C)(C)C3)ccc1OC(=O)N1CCOCC1 (stereo not given),84.5%,94.5% (inactive),84.5% (inactive),97.6% (inactive),98.8% (inactive),4.58% (inactive),94.2%,98.8%,1.49% (inactive),-7.54% (inactive)
